Laboratory results: PubChem BioAssay AID743257 (The Scripps Research Institute Molecular Screening Center, 2014)
Among all 2,900 compounds or so, about 1,900 (66%) were called active. The set was probably picked from earlier hits. These entries were drawn from the full list. Unmarked numbers belong to inactive results.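 How the source made its calls: active means mean inhibition across replicates above the hit cutoff set in the primary screen (cut at about 8.5% in these data); inactive means the rest.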

What follows are molecules tested against Disintegrin and metalloproteinase domain-containing protein 17 (Homo sapiens) (UniProt P78536) (assay: inhibition of human ADAM17 protease activity – biochemical, QFRET peptide cleavage, confirmation (AID 743257;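 further: 0% = DMSO wells and 100% = marimastat wells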)). Conditions: recombinant ADAM17, EDANS/DABCYL QFRET peptide cleavage; at 6.95 µM; active compounds read high.
Sequence of Disintegrin and metalloproteinase domain-containing protein 17 (Homo sapiens) (P78536 215-824 limits assumed): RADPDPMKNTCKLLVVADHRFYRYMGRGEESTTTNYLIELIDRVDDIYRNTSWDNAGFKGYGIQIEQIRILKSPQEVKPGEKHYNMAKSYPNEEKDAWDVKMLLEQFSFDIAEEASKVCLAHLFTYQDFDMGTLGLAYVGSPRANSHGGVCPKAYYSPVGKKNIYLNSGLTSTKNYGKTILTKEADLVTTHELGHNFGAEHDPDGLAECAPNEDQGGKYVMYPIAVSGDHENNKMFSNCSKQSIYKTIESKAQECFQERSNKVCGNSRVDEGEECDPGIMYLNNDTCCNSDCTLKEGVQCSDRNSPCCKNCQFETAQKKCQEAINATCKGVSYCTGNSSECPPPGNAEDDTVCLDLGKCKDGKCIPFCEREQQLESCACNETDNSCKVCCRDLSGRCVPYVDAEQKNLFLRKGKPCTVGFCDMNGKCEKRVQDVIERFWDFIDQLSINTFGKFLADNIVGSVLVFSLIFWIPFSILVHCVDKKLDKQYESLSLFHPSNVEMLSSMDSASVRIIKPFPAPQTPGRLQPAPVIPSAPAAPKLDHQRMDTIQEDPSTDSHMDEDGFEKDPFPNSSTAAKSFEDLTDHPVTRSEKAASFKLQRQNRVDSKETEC
How it was run: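 Assay system: human ADAM17 protease with quenched FRET peptide substrate / Buffer or medium: 50 mM HEPES buffer, pH 7.5, with 0.01% Brij / Schedule: 30 min preincubation, 3 h reaction / Technique: fluorescence at ex 359 nm, em 460 nm / Read-out: percent inhibition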
`CCOc1ccccc1C1CC(c2cccc(NS(C)(=O)=O)c2)=NN1C(=O)c1ccccc1` (stereo not drawn) gave an inhibition of 3.69%.
In the case of `COc1cccc(NC(=O)C2C(c3ccccc3)C2(Cl)Cl)c1` (stereo not drawn), the inhibition is reported as 19.5% (active).
`COc1ccc([C@@H]2[C@@H]3C(=O)N(C(C)(C)C)C(=O)[C@@H]3[C@]3(Cc4ccccc4)C(=O)N(c4cccc(Br)c4)C(=O)N23)cc1` was tested, and the inhibition was 14.3% (active).
`CCOc1ccc(-n2c(SCC(=O)Nc3cc(C)c(NC(=O)c4ccccc4)cc3OC)nnc2-c2cccs2)cc1` was tested, and the inhibition was 14.6% (active).
For `COc1cccc(/C=N/NC(=O)c2cccc([N+](=O)[O-])c2)c1OS(=O)(=O)c1ccc(C)cc1`, the inhibition was 13.8% (active).
With `CC[C@@]12C(=O)N(c3ccccc3)C(=O)N1[C@H](c1ccc(Br)cc1)[C@@H]1C(=O)N(C(C)(C)C)C(=O)[C@@H]12` the inhibition was 2.65%.
In the case of `COc1ccc(Cl)cc1NC(=O)COC(=O)C(CC(C)C)N1C(=O)C2CC=CCC2C1=O` (stereo not drawn), the inhibition is reported as 9.46% (active).
With `Cc1ccc(C)c(NC(=S)NNC(=S)Nc2ccc(C(C)C)cc2)c1` the inhibition was 17.9% (active).
With `Cn1nc(C(F)(F)F)c(C(=O)Nc2cccc(C(F)(F)F)c2)c1SCc1ccc(Cl)cc1` the inhibition was 19.4% (active).
For `COc1ccc(S(=O)(=O)Nc2ccc(O)c(Sc3nc4ccccc4s3)c2)cc1`, the inhibition was 10.7% (active).
In the case of `Cc1ccc(OCCOCCOc2ccc(Br)cc2/C=N\NC(=O)c2ccncc2)cc1`, the inhibition is reported as 16.2% (active).
Molecule `CCOC(=O)c1cccc(NC(=O)CN(C)S(=O)(=O)c2ccc(-c3cocn3)s2)c1` has an inhibition of 6.09%.
For `CN(C(=O)c1cccc(NC(=O)Cc2cccc([N+](=O)[O-])c2)c1)C1CCCCC1`, the inhibition was 8.38%.
For `COc1ccc(-c2cc(C3CCN(c4ncccc4[N+](=O)[O-])CC3)[nH]n2)cc1`, the inhibition was 13.2% (active).
With `Cc1sc2nc(SCC(=O)c3ccc(O)c(O)c3)n(Cc3ccco3)c(=O)c2c1C` the inhibition was 12.6% (active).
With `O=C(COC(=O)CCCSc1nc2ccccc2[nH]1)Nc1ccc(Oc2ccccc2)cc1` the inhibition was 21.9% (active).
`O=C(Cc1ncc(C(F)(F)F)cc1Cl)Nc1cccc(Br)c1` gave an inhibition of 5.32%.
In the case of `CCOc1ccc(N2C(=O)CC(N(CCc3ccc(OC)c(OC)c3)C(=S)Nc3ccccc3)C2=O)cc1` (stereo not drawn), the inhibition is reported as 2.05%.
For `O=C(CN1CCN(c2nc(-c3ccccc3)cs2)CC1)NCc1ccc2c(c1)OCO2`, the inhibition was 12.5% (active).
With `C=CC(COCc1ccccc1)N(CC(=O)OC)S(=O)(=O)c1cc(Br)ccc1OC` (stereo not drawn) the inhibition was 10.1% (active).
In the case of `CCN1C(=O)C(CC(=O)Nc2cc(C)ccc2C)SC1=Nc1ccc(S(N)(=O)=O)cc1` (stereo not drawn), the inhibition is reported as 7.07%.
`CCOc1ccc(OCC)c(-c2c(=O)n(OCc3ccc(Cl)cc3)c3ccccc3[n+]2[O-])c1` was tested, and the inhibition was 2.59%.
Molecule `COc1cccc(CNc2nc(C(F)(F)F)nc3ccccc23)c1` has an inhibition of 7.14%.
For `Cc1cc(C)cc(NS(=O)(=O)c2ccc(Oc3ncc(C(F)(F)F)cc3Cl)cc2)c1`, the inhibition was 20.1% (active).
Work on `CCn1c(Cc2cccs2)nnc1SCC(=O)c1ccc(C)cc1` yielded an inhibition of 2.25%.
With `O=C(NCc1ccccc1)C1=C[C@@H](c2ccc(C(F)(F)F)cc2)C[C@@H](OCc2ccc(CO)cc2)O1` the inhibition was 21.4% (active).
Molecule `COc1ccc(C(=O)Nc2ccc(C3(C#N)CCCC3)cc2)cc1OC` has an inhibition of -0.86%.
In the case of `NS(=O)(=O)c1ccc(NC(=O)COC(=O)C2(c3ccc(F)cc3)CCCC2)cc1`, the inhibition is reported as 14.4% (active).
For `COc1ccc(CC(=O)c2ccc(O)cc2O)cc1OC`, the inhibition was 1.45%.
`O=C(C[C@H]1C(=O)N(c2ccc(F)c(F)c2)C[C@@H]1Cc1ccccc1)Nc1ccccc1` was tested, and the inhibition was 14.1% (active).
Molecule `CCOc1ccccc1CNS(=O)(=O)c1cc(-c2cc(C)no2)ccc1C` has an inhibition of 3.8%.
`N#C/C(=C/c1ccc(N2CCCCC2)o1)C(=O)NCCc1c[nH]c2ccccc12` was tested, and the inhibition was 10.2% (active).
In the case of `Cn1nc(C(F)(F)F)c2cc(NC(=O)OCC(C)(C)C)sc21`, the inhibition is reported as 10.8% (active).
Molecule `COc1cc(NC(=O)CCS(=O)(=O)c2ccc3c(c2)oc(=O)n3C)cc(OC)c1` has an inhibition of 6.47%.
In the case of `O=C(CC1SC(=Nc2ccccc2)N(Cc2ccccn2)C1=O)Nc1cccc(Cl)c1` (stereo not drawn), the inhibition is reported as 18.4% (active).
In the case of `CC(=O)Nc1ccc(S(=O)(=O)N2CCN(CCCOc3cc(C)ccc3C)CC2)cc1`, the inhibition is reported as 9.43% (active).
`Cc1ccc(OCc2nnc(SC/C=C/c3ccccc3)n2Cc2ccco2)cc1` was tested, and the inhibition was 12.5% (active).
With `C=C(C)COc1ccc(-c2n[nH]c(C)c2-c2ccccc2)c(O)c1` the inhibition was 20.8% (active).
`COc1cc(/C=N/n2c(C)n[nH]c2=S)ccc1OCc1ccccc1` gave an inhibition of 0.43%.
For `N/C(Cc1ccc([N+](=O)[O-])cc1)=N\OC(=O)COc1ccc2ccccc2c1`, the inhibition was 6.36%.
In the case of `C=CCC[C@@H](Cc1ccc(F)cc1)C(=O)O[C@H](CNC(=O)[C@H](CC=C)CC(=O)N(CCO)Cc1ccccc1)c1ccccc1`, the inhibition is reported as 21.7% (active).
For `Cc1ccc(/C=N/NC(=O)CSc2nc3ccccc3o2)cc1`, the inhibition was 6%.
`CS(=O)(=O)Nc1cccc(C2=NN(S(=O)(=O)c3ccccc3)C(c3cccs3)C2)c1` (stereo not drawn) was tested, and the inhibition was 6.85%.
`CCCn1nc(C(=O)NNC(=O)CSCC(=O)Nc2cc(C)on2)c2ccccc2c1=O` gave an inhibition of 0.67%.
`CCCN(CC(=O)NC(=O)NC1CCCCC1)CC(=O)Nc1cc(Cl)ccc1Cl` was tested, and the inhibition was 17.5% (active).
`O=C(OCc1ccc(-c2ccccc2)cc1)c1cccc(O)c1` was tested, and the inhibition was 15.7% (active).
For `COc1ccc(-c2ccc(CN3C(CC(C)C)C(=O)N(Cc4cn(CC5CCCCC5)nn4)CCS3(=O)=O)cc2)cc1` (stereo not drawn), the inhibition was 13.1% (active).
`COc1ccc(Cn2cc(CN3CCS(=O)(=O)N(Cc4ccc(-c5cccc(Cl)c5)cc4)C(C)C3=O)nn2)cc1` (stereo not drawn) was tested, and the inhibition was 11.2% (active).
In the case of `CCOc1ccc(Nc2nc(Cc3nnc(SCC(=O)c4ccc(C)cc4)o3)cs2)cc1`, the inhibition is reported as 8.23%.
For `CC1(C)C=Cc2c(ccc3c2OC[C@@H](c2ccc(O)cc2O)C3)O1`, the inhibition was 12.3% (active).
In the case of `O=C1[C@H]2[C@@H](c3ccc(C(F)(F)F)cc3)N[C@]3(CCCN(Cc4ccc(Br)cc4)C3=O)[C@H]2C(=O)N1Cc1ccccc1`, the inhibition is reported as 19.6% (active).
`C=CCOc1ccccc1/C=N/NC(=O)Cc1ccccc1` was tested, and the inhibition was 2.48%.
For `FC(F)(F)Oc1ccccc1C(c1nnnn1C1CCCCC1)N1CCN(C/C=C/c2ccccc2)CC1` (stereo not drawn), the inhibition was 10.2% (active).
In the case of `C=CCC[C@@H](Cc1ccc(F)cc1)C(=O)OC[C@H](Cc1c[nH]c2ccccc12)NC(=O)[C@@H](CC=C)CC(=O)N(CCO)Cc1ccccc1`, the inhibition is reported as 16.9% (active).
With `O=C1/C(=C\c2ccsc2)NC(=S)N1c1ccccc1` the inhibition was 8.92% (active).
With `Clc1ccc(C(Cn2ccnc2)OCc2ccsc2Cl)c(Cl)c1` (stereo not drawn) the inhibition was 9.7% (active).
Work on `C#CCN(C[C@H]1[C@H](OC(=O)NC2CCCC2)[C@H](OC(=O)NC2CCCC2)C[C@H]2C(=O)N(c3ccccc3)C(=O)[C@@H]12)S(=O)(=O)c1ccc(C)cc1` yielded an inhibition of 8.59%.
With `CC(C)N(C(=O)[C@H]1C[C@H](CC(=O)NC(C)(C)C)C(=O)N2CCc3c([nH]c4ccc(Cl)cc34)[C@]12C)C(C)C` the inhibition was 8.88% (active).
`NNC(=O)C1CCCn2c1nc1sc3c(c1c2=O)CCCC3` (stereo not drawn) showed an inhibition of 1.06%.
Work on `O=C(CSc1nnc(Nc2ccccc2)s1)Nc1cccnc1Cl` yielded an inhibition of 4.72%.
With `Cc1ccc(NC(=S)NNC(=O)CSc2nnc(SCc3ccccc3Cl)s2)cc1` the inhibition was 13.7% (active).
With `Cc1ccc(S(=O)(=O)N2CCN(C(=O)COC(=O)c3c(C)cc(C)cc3C)CC2)c(C)c1` the inhibition was 9.17% (active).
With `COc1ccccc1C(=O)NCC(=O)OCC(=O)NNC(=O)c1ccc(Br)cc1` the inhibition was 3.39%.
With `O=C1NC(=O)C(c2ccc(Cl)cc2)N1` (stereo not drawn) the inhibition was 13.7% (active).
With `Cc1ccc(-n2c(COc3ccccc3)nnc2SCC(=O)Nc2ccc3c(c2)OCCO3)cc1` the inhibition was 15.9% (active).
For `Cc1ccc(Cn2nnc3c(=O)[nH]c(C4CCN(S(=O)(=O)/C=C/c5ccccc5)CC4)nc32)cc1`, the inhibition was 20.1% (active).
In the case of `CC(C)Oc1cc(F)ccc1-c1cc(C(=O)Nc2cccc(Cl)c2)[nH]n1`, the inhibition is reported as 14.6% (active).
Molecule `Cc1onc(C(=O)NN)c1-c1csc(COc2ccccc2)n1` has an inhibition of 3.32%.
With `Cc1cc(C)cc(NC(=S)NCCc2c[nH]c3ccccc23)c1` the inhibition was 8.25%.
For `CC(C)(C)OC(=O)N1CCC(NC(=O)c2[nH]cnc2C(=O)N[C@@H](Cc2ccccc2)C(=O)OCc2ccccc2)CC1`, the inhibition was 22.4% (active).
For `CCCCCC(=O)N1C[C@H](O)[C@@H](n2cc(COC(=O)c3ccccc3)nn2)C[C@@H]1c1ccc(C)cc1`, the inhibition was 13.5% (active).
With `CC(=O)Nc1ccc(S(=O)(=O)Oc2ccc(Br)cc2C(=S)N2CCOCC2)cc1` the inhibition was 9.82% (active).
`COc1ccc(C(=O)C2CCCN(S(=O)(=O)c3cccc(C)c3)C2)c(C)c1` (stereo not drawn) showed an inhibition of 6.46%.
With `O=C(COc1ccc(Cl)cc1)N1CCN(c2cccc(C(F)(F)F)c2)CC1` the inhibition was 9.24% (active).
For `COc1ccc(S(=O)(=O)N2CCN(C(C)C(=O)Nc3ccc(C(C)C)cc3)CC2)cc1` (stereo not drawn), the inhibition was 10.8% (active).
For `COc1cc(C2CC(=O)N3CN(Cc4ccccc4)CSC3=C2C#N)ccc1OCc1ccccc1` (stereo not drawn), the inhibition was 15.8% (active).
With `CC(C)(C)OC(=O)CNC(=O)c1[nH]cnc1C(=O)N[C@@H](Cc1ccccc1)C(=O)OCc1ccccc1` the inhibition was 20.1% (active).
Work on `Cc1ccc(-c2n[nH]c(=S)n2/N=C/c2cc3c(cc2[N+](=O)[O-])OCO3)cc1` yielded an inhibition of 4.12%.
`CCOC(=O)c1c(Cc2ccc(Cl)cc2)c[nH]c1C` was tested, and the inhibition was 9.85% (active).
Molecule `Cc1ccccc1C(=O)Nc1ccccc1Sc1ccccc1` has an inhibition of 8.42%.
`Cc1cc(NC(=O)CN2C(=O)NC(CC(C)C)C2=O)no1` (stereo not drawn) was tested, and the inhibition was 15.1% (active).
`COc1ccc(CN(C)C(=O)CC(c2ccccc2)c2ccccc2)cc1` showed an inhibition of 5.73%.
With `COc1ccc(S(=O)(=O)N2CCCCC2)cc1Br` the inhibition was 10.9% (active).
`Cc1ccc(C(=O)Nc2ccc(C)c(S(=O)(=O)N(C)C)c2)s1` was tested, and the inhibition was 10.8% (active).
For `O=C(CSCc1ccc(Br)cc1)Nc1ccc(S(=O)(=O)N2CCCCCC2)cc1`, the inhibition was 12.6% (active).
In the case of `CC(C)C(=O)Nc1cccc(NC(=S)NC(=O)C(c2ccccc2)c2ccccc2)c1`, the inhibition is reported as 17.6% (active).
With `CCc1cccc(NC(=O)COC(=O)C2CCN(c3ccc(C(F)(F)F)cn3)CC2)c1` the inhibition was 16.5% (active).
With `COC(=O)N(C)C[C@@H]1OCc2cnnn2CCCC(=O)N([C@@H](C)CO)C[C@@H]1C` the inhibition was 0.27%.
With `C=CC[C@H](CC(=O)N(CCO)Cc1ccccc1)C(=O)N[C@@H](COC(=O)[C@@H](CC=C)Cc1ccc(F)cc1)Cc1ccccc1` the inhibition was 14.8% (active).
With `COC(=O)c1c(C)[nH]c(C(=O)/C=C/c2ccc(Cl)cc2)c1C` the inhibition was -5.64%.
With `O=C(CSc1nc(Nc2ccccc2)nc(N2CCOCC2)n1)Nc1cc(Cl)ccc1O` the inhibition was 18.7% (active).
In the case of `O=C(c1ccccc1)N1CCN(c2ccc([N+](=O)[O-])c(NCc3ccco3)c2)CC1`, the inhibition is reported as 9.37% (active).
For `CN(C)c1ccc(NC(=O)NC2CCCCN(Cc3ccc(Cl)cc3)C2=O)cc1` (stereo not drawn), the inhibition was 3.4%.
